Screening data: PubChem BioAssay, several laboratories
Most compounds without a hit are left out; they make up all but 2.2% or so of the library.
BaF3 parental – counter-screen for JAK2V617F inhibitors: parental Ba/F3 viability inhibitors | inhibition, % at 5.6 µM | AID 1486 | CellTiter-Glo ATP luminescence | 220,000 tested, 1.1% active;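 active = inhibition above a per-campaign cutoff, the mean inhibition of all tested compounds plus 3 SD, cut at about 27% in these data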;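 also: 0% = DMSO wells and 100% = JAK Inhibitor I control wells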
MT stabilizer – microtubule stabilization, imaging screen; 200,000 tested, 0.83% active; HeLa tubulin immunostaining HCS, 24 h; share of cells brighter than vehicle mean+2SD; % tubulin-high responders, % at 10 µM;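 active = plate Z-score above 3 for both tubulin-high and condensed-nucleus cell shares, with cell loss under 80%, at 10 µM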;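 also: anti alpha tubulin signal scored within the nucleus-defined area of each cell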
APP 5UTR inh – APP translation inhibition; SH-SY5Y APP 5'UTR-luciferase reporter, luminescence; inhibition, % at 2 µM; 190,000 tested, 0.82% active;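 active = inhibition above a set limit, derived from the sample mean plus 3 SD, cut at about 45% in these data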
IEC-6 cytotox – kills IEC-6 intestinal cells in KLF5 counter-screen. IEC-6 cytotoxicity, luminescence viability. inhibition, % at 5 µM. 290,000 tested, 0.78% active;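 also: 0% = plate median of test compound wells and 100% = cytotoxic reference compound wells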
Ba/F3 V617F tox – loss of viability in JAK2V617F-driven Ba/F3 cells; 220,000 tested, 1.1% active; Ba/F3 EpoR-JAK2V617F viability, ATP luminescence; inhibition, % at 5.6 µM; AID 1446;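 active = inhibition above the campaign mean plus 3 SD over all tested compounds, cut at about 24% in these data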;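 also: cytokine-independent growth of Ba/F3 cells driven by EpoR plus mutant JAK2; 0% = DMSO-treated cells and 100% = JAK inhibitor I control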
bCat nuc transl – alters nuclear translocation of beta-catenin in HeLa cells | immunofluorescence imaging | nuclear translocation activity, % at 5 µM | 190,000 tested, 0.3% active | AID 1665;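 active = nuclear translocation activity above 50% at 5 µM, with a well cell count of 50 or more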;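 also: per-cell ratio of nuclear to cytoplasmic median beta-catenin stain intensity; plate controls were DMSO negative control for no effect and GSK-3 inhibitor IX positive control for full effect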
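assay system = human HeLa cells, endogenous beta-catenin | times = compound treatment 24 h, 37°C, 5% CO2 | detection = Anti-beta-catenin immunofluorescence on PFA-fixed, Triton-permeabilized cells, DAPI nuclei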
IEC-6 cytotox cf – IEC-6 cytotoxicity, confirmation assay. shares compounds with IEC-6 cytotox. IEC-6 rat intestinal epithelial viability, luminescence. inhibition, % at 5 µM. 1,900 tested, 63% active. AID 1907;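 also: 0% = vehicle and 100% = reference cytotoxic drug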
Numbers without * were called inactive. Rule as the data show it, unless noted: active = inhibition above about 22%; inactive = the rest.

COc1ccc(C=C2C(=O)c3ccccc3C2=O)cc1O was read as BaF3 parental 3, MT stabilizer 5, APP 5UTR inh -9, IEC-6 cytotox 12, Ba/F3 V617F tox -1 and bCat nuc transl -1.
For Cc1[nH]n(-c2ccc(Br)cc2)c(=O)c1/C=N/NC(=O)c1ccccc1 the results were IEC-6 cytotox 65* and IEC-6 cytotox cf 60*.
`O=C(CSc1cccc[n+]1[O-])c1ccccc1Br` gave BaF3 parental 7, MT stabilizer 5, APP 5UTR inh -8, IEC-6 cytotox 85*, Ba/F3 V617F tox 7, bCat nuc transl -2 and IEC-6 cytotox cf 7.
Screening O=C(Nc1nc2cc3c(cc2s1)OCCO3)c1ccco1 returned IEC-6 cytotox 23* and IEC-6 cytotox cf 10.
For Cc1cc2c(Nc3cccc(O)c3)ncnc2s1 the results were IEC-6 cytotox 7.
COc1cc(Cl)c(C)cc1NC(=O)CC1CCCC1 was read as IEC-6 cytotox -1.
C=C1CCc2c([nH]c3ccc(OCC(C)C)cc23)C1=O was read as IEC-6 cytotox 13.
For COc1cccc(C(=O)Nc2sc3c(c2C#N)CCN(C(C)=O)C3)c1 the results were BaF3 parental 81*, MT stabilizer 28*, APP 5UTR inh 92*, IEC-6 cytotox 77*, Ba/F3 V617F tox 76*, bCat nuc transl 53* and IEC-6 cytotox cf 26*.
`C/C(=N\NC(=O)c1ccccc1Cl)c1ccccn1` gave IEC-6 cytotox 41* and IEC-6 cytotox cf 66*.
CCCC1=Nc2cc(C(=O)NCCCOCC)ccc2Sc2ccccc21 was read as BaF3 parental 91*, MT stabilizer 15, APP 5UTR inh 97*, IEC-6 cytotox 97*, Ba/F3 V617F tox 93*, bCat nuc transl 105* and IEC-6 cytotox cf 74*.
`CCC1=Nc2cc(C(=O)NCCCOC)ccc2Sc2ccccc21` gave BaF3 parental 79*, MT stabilizer 25*, APP 5UTR inh 95*, IEC-6 cytotox 88*, Ba/F3 V617F tox 77* and IEC-6 cytotox cf 60*.
`CCN(CCO)c1nc(N2CCCCC2)c2cnn(C)c2n1` gave IEC-6 cytotox 0.
For CC1CC(C)CN(CCCNC(=O)c2ccc3nc(N4CCCCC4)sc3c2)C1 (centres undefined) the results were IEC-6 cytotox 27* and IEC-6 cytotox cf 2.
`CCn1ccc2cc(OC)ccc2c1=S` gave BaF3 parental 4, MT stabilizer 2, APP 5UTR inh -15, IEC-6 cytotox -1, Ba/F3 V617F tox 0 and bCat nuc transl 2.
For CCOc1ccc2c(c1)C(C)=CC(C)(C)N2S(=O)(=O)c1ccc(NC(C)=O)cc1 the results were IEC-6 cytotox 92* and IEC-6 cytotox cf 72*.
For Cc1ccccc1C(=O)/C(C#N)=N/Nc1c(C)n(C)n(-c2ccccc2)c1=O the results were BaF3 parental 8, MT stabilizer 3, APP 5UTR inh 68*, IEC-6 cytotox 38*, Ba/F3 V617F tox 8, bCat nuc transl 3 and IEC-6 cytotox cf 36*.
COc1ccc(Cc2nnc(N/N=C/c3ccc(Br)cc3)[nH]c2=O)cc1OC was read as BaF3 parental 1, IEC-6 cytotox -1, Ba/F3 V617F tox -3 and bCat nuc transl 1.
Screening Cc1c(C(=O)OCC(C)C)[nH]c2c1C(=O)CC(c1ccco1)C2 (centres undefined) returned BaF3 parental 76*, MT stabilizer 3, APP 5UTR inh 96*, IEC-6 cytotox 81*, Ba/F3 V617F tox 79*, bCat nuc transl 183* and IEC-6 cytotox cf 57*.
`Cc1ccc(/C=N/NC(=O)c2c(-c3ccccc3)noc2C)c(O)c1` gave IEC-6 cytotox 26* and IEC-6 cytotox cf 18.
Screening COc1ccc(N2CC(O)=C(c3nc4ccccc4s3)C2=N)cc1 returned BaF3 parental 4, MT stabilizer 3, APP 5UTR inh -14, IEC-6 cytotox 4, Ba/F3 V617F tox 3 and bCat nuc transl -1.
`CCOc1ccc(Cn2cc(F)c(=O)[nH]c2=O)cc1` gave BaF3 parental 0, IEC-6 cytotox 0, Ba/F3 V617F tox -2 and bCat nuc transl -1.
`Cn1ncc2c(NCc3ccccc3)ncnc21` gave BaF3 parental 0, MT stabilizer 8, APP 5UTR inh 20, IEC-6 cytotox 0, Ba/F3 V617F tox -1 and bCat nuc transl 2.
`O=C(CC1C(=O)NCCN1C(=O)c1ccccc1)Nc1cc(Cl)ccc1Cl` (centres undefined) gave IEC-6 cytotox -3.
CCN1/C(=C/c2ccc3cc(C)ccc3[n+]2CC)Sc2ccccc21 was read as BaF3 parental 106*, MT stabilizer 68*, APP 5UTR inh 81*, IEC-6 cytotox 50*, Ba/F3 V617F tox 102*, bCat nuc transl 0 and IEC-6 cytotox cf 70*.
For O=C(N/N=C/c1ccc(Cl)cc1)c1n[nH]c2c1CCCC2 the results were BaF3 parental 71*, IEC-6 cytotox 82*, Ba/F3 V617F tox 75*, bCat nuc transl 100* and IEC-6 cytotox cf 63*.
CS(=O)(=O)Nc1cccc(C2=NN(C(=O)c3ccco3)C(c3ccco3)C2)c1 (centres undefined) was read as IEC-6 cytotox -1.
`COc1ccc(NS(=O)(=O)NC(=O)c2c[nH]c3ccccc23)cc1` gave IEC-6 cytotox -2.
CCOc1ccc(N(Cc2cc3ccc(C)cc3[nH]c2=O)S(=O)(=O)c2ccccc2)cc1 was read as IEC-6 cytotox 22* and IEC-6 cytotox cf -6.
COCCCNC(=O)CN(c1ccc(F)cc1)S(=O)(=O)c1ccc2c(c1)OCCO2 was read as IEC-6 cytotox -5.
For COc1ccc(N(CC(=O)Nc2ccc(Cc3ccncc3)cc2)S(=O)(=O)c2ccccc2)cc1 the results were IEC-6 cytotox -8.
`CCCc1cc(=O)oc2cc(OCC(=O)NC3CCN(Cc4ccccc4)CC3)ccc12` gave IEC-6 cytotox -1.
CCOc1ccc(C(=O)NC(=S)Nc2cccc(S(=O)(=O)NC3=NCCC3)c2)cc1 was read as BaF3 parental 79*, MT stabilizer 17*, APP 5UTR inh 89*, IEC-6 cytotox 65*, Ba/F3 V617F tox 72*, bCat nuc transl 24 and IEC-6 cytotox cf 46*.
Screening COc1ccc(NS(=O)(=O)c2cc(N/C(=N\S(=O)(=O)c3ccccc3)c3ccc(F)cc3)ccc2Cl)cc1 returned BaF3 parental 61*, MT stabilizer 12*, APP 5UTR inh 7, IEC-6 cytotox 39*, Ba/F3 V617F tox 64* and IEC-6 cytotox cf 0.
COC(=O)c1ccc(NC(=O)Cn2c(-c3nonc3N)nc3ccccc32)cc1 was read as BaF3 parental 1, MT stabilizer 2, APP 5UTR inh 12, IEC-6 cytotox 2, Ba/F3 V617F tox -4 and bCat nuc transl 4.
Screening CCC(=O)OCCNc1cc(Sc2nc3ccccc3s2)c2nonc2c1[N+](=O)[O-] returned BaF3 parental 3, MT stabilizer 2, APP 5UTR inh 2, IEC-6 cytotox -2 and Ba/F3 V617F tox -4.
